The source of these data is ChEMBL document CHEMBL2331364, “A synthetic dolastatin 10 analogue suppresses microtubule dynamics, inhibits cell proliferation, and induces apoptotic cell death” (J Med Chem, 2013).

Structures are written as SMILES. Where a SMILES comes first, the peptide text is derived from it. [ ]: non-standard residue; d: D form. The star is where a group is joined. X1 = COC1=CC(=O)N(C(=O)[C@@H](O*)C(C)C)[C@H]1Cc1ccccc1; NMe2Val = CC(C)[C@@H](C(=O)*)N(C)C; NMeV = CN[C@H](C(=O)O)C(C)C

Test [1] in a line: Inhibition of goat brain tubulin polymerization incubated for 20 mins prior to GTP addition measured for 30 mins by 90 degree light scattering-based fluorescence spectrophotometric method. Also noted: species or system Capra hircus. The essentials: (§1)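 Goat brain tubulin (10 μM) was preincubated with compound (5 μM; or 1, 5, 7, 10 μM) in 1 M monosodium glutamate, 3 mM MgCl2, 1 mM EGTA, 25 mM Pipes pH 6.8 on ice for 20 min. GTP (1 mM) was then added and assembly followed by 90° light scattering at 400 nm for 30 min at 37 °C. Experiment run twice.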

The subject of test [2] is HeLa. Description: Antiproliferative activity against human HeLa cells assessed as median dose after 24 hrs. It is filed as functional. The essentials: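 HeLa cells treated for 24 h with each agent alone and in combinations. The median dose (Dm) was taken from the median dose plot, and combination index was computed as CI = (D)1/(Dx)1 + (D)2/(Dx)2.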
The species entered for test [3] is Capra hircus. As to conditions: 3 uM.
Test [4] concerns HeLa. Description: Inhibition of mitosis in human HeLa cells assessed as mitotic index at 200 nM after 48 hrs by Hoechst 33258 DNA staining assay (reference value: 4 +/- 0.2 %). The format is functional. Further details: scale not given: the % may be the effect or the level left. The essentials:
(§2)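 HeLa cells were treated for 24 or 48 h with compound or vehicle (0.1% DMSO). DNA was stained with Hoechst 33258 and mitotic cells were counted to give the mitotic index.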

For test [5], the system named is HeLa. The test can be described thus: Induction of apoptosis in human HeLa cells assessed as apoptotic cells at 700 nM after 24 hrs by annexin V-FITC/propidium iodide staining-based FACS analysis. The format is functional. The essentials:
(§3)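 HeLa cells were exposed for 10 or 24 h, then stained with annexin V and propidium iodide using an apoptosis kit. Apoptotic cells were quantified by FACS. Compounds were dissolved in DMSO.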
For orientation: In flow cytometry, cells or beads pass a laser one at a time.

Test [6] has as its system HeLa. The test can be described thus: Inhibition of mitosis in human HeLa cells assessed as mitotic index at 100 nM after 48 hrs by Hoechst 33258 DNA staining assay (reference value: 4 +/- 0.2 %). The format is functional. Further details: scale not given: the % may be the effect or the level left. The essentials:
as §2

Test [7] concerns HeLa. Description: Inhibition of mitosis in human HeLa cells after 24 hrs by Hoechst 33258 DNA staining assay. The format is functional, cell-based. The essentials:
as §2

The test system of test [8] is HeLa. The test can be described thus: Inhibition of mitosis in human HeLa cells assessed as mitotic index at 100 nM after 24 hrs by Hoechst 33258 DNA staining assay (reference value: 4 +/- 0.3 %). The format is functional. Also noted: scale not given: the % may be the effect or the level left. The essentials: as §2
The test system of test [9] is HeLa. The test can be described thus: Inhibition of mitosis in human HeLa cells assessed as mitotic index at 200 nM after 24 hrs by Hoechst 33258 DNA staining assay (reference value: 4 +/- 0.3 %). It is filed as functional. Further details: scale not given: the % may be the effect or the level left. The essentials: as §2
For test [10], the system named is HeLa. The test can be described thus: Inhibition of mitosis in human HeLa cells assessed as mitotic index at 300 nM after 48 hrs by Hoechst 33258 DNA staining assay (reference value: 4 +/- 0.2 %). It is filed as functional. Also noted: scale not given: the % may be the effect or the level left. The essentials: as §2
Test [11] relates to HeLa. Description: Cytotoxicity against human HeLa cells after 24 to 48 hrs by trypan blue assay. The format is functional, cell-based. The essentials:
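Cells were seeded at 1 × 10^5 cells/mL, grown 24 h at 37 °C in 5% CO2, then given vehicle (0.1% DMSO) or 1–80 nM for a further 24 or 48 h. Attached plus floating cells were counted after trypan blue staining. Percent inhibition was plotted against concentration to give IC50. Average of three independent experiments.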

Test [12] has as its system HeLa. The test can be described thus: Inhibition of mitosis in human HeLa cells assessed as mitotic index at 300 nM after 24 hrs by Hoechst 33258 DNA staining assay (reference value: 4 +/- 0.3 %). It is filed as functional. Also noted: scale not given: the % may be the effect or the level left. The essentials:
as §2

In test [13] the test system is HeLa. Description: Induction of apoptosis in human HeLa cells assessed as apoptotic cells at 700 nM after 10 hrs by annexin V-FITC/propidium iodide staining-based FACS analysis. It is filed as functional. The essentials: as §3
Test [14] is filed under the species Capra hircus. Description: Inhibition of goat brain tubulin polymerization at 5 uM incubated for 20 mins prior to GTP addition measured for 30 mins by 90 degree light scattering-based fluorescence spectrophotometric method. The essentials:
as §1

Test [15] deals with SK-N-SH. Description: Cytotoxicity against human SK-N-SH cells assessed as cell death at 50 uM after 72 hrs by MTT assay. The format is functional.
The test system of test [16] is SK-N-SH. Description: Cytotoxicity against human SK-N-SH cells assessed as cell death at 80 uM after 72 hrs by MTT assay. The format is functional. For orientation: Formazan colour is commonly taken as a measure of viable cells.

As for `COC1=CC(=O)N(C(=O)[C@@H](OC(=O)[C@@H]2CCCN2C(=O)[C@@H]2CCCN2C(=O)[C@H](C(C)C)N(C)C(=O)[C@@H](NC(=O)[C@H](C(C)C)N(C)C)C(C)C)C(C)C)[C@H]1Cc1ccccc1` [DOLASTATIN 15] (NMe2Val-V[NMeV]PP-X1), the half-inhibitory concentration (IC50) – broadly, the concentration that gives 50% inhibition – in test [1] was 23 µM.
Regarding `COc1cc2c(c(OC)c1OC)-c1ccc(OC)c(=O)cc1[C@@H](NC(C)=O)CC2` [COLCHICINE], in test [2], the Activity was 17.8 nM.
For `CC[C@]1(O)C[C@@H]2CN(CCc3c([nH]c4ccccc34)[C@@](C(=O)OC)(c3cc4c(cc3OC)N(C)[C@H]3[C@@](O)(C(=O)OC)[C@H](OC(C)=O)[C@]5(CC)C=CCN6CC[C@]43[C@@H]65)C2)C1` [VINBLASTINE], the Activity in [2] is recorded as 2.3 nM. Further, in [1], the IC50 was found to be 1.5 µM. Further, in [3], the inhibition (usually the share of the control response that was lost under treatment) turned out to be 50%.
With `COC(=O)Nc1nc2cc(C(=O)c3cccs3)ccc2[nH]1` [NOCODAZOLE], the Activity in test [4] came out at 13%; in test [5], 50.5%; in test [6], 14%; in test [8], 22%; in test [9], 28%; in [10] it was 11%. Also, the Activity is given as 36% in [12] and 14.7% in test [13]. Also, the inhibition result in [7] is “Dose-dependent effect”. The molecule also displayed an IC50 in [11] of 178 nM.
Molecule `CC[C@H](C)[C@@H](/C=C/C(=O)NC[C@H]1O[C@@H](C(=O)N[C@@H](Cc2ccccc2)C2=NCCS2)[C@@H](OC)[C@@H]1OC)N(C)C(=O)[C@@H](NC(=O)[C@H](C(C)C)N(C)C)C(C)C` registered an inhibition in [14] of 21%. The same molecule returned an IC50 in test [11] of 8.8 nM.
`CC[C@H](C)[C@@H](/C=C/C(=O)NC[C@H]1O[C@@H](C(=O)N[C@@H](Cc2ccccc2)C2=NCCS2)[C@@H](OC)[C@@H]1OC)N(C)C(=O)[C@@H](NC(=O)[C@@H](NC)C(C)C)C(C)C`: the inhibition in test [14] turned out to be 19%. In addition, it took 8.7 nM to reach half-maximal inhibition in [11] (IC50).
With `CC[C@H](C)[C@@H]([C@H](O)CC(=O)NC[C@H]1O[C@@H](C(=O)NCc2ccccc2)[C@@H](OC)[C@@H]1OC)N(C)C(=O)[C@@H](NC(=O)[C@@H](NC)C(C)C)C(C)C`, in [11], the IC50 is 16 nM.
With `CC[C@H](C)[C@@H]([C@H](O)CC(=O)NC[C@H]1O[C@H](C(=O)NCc2ccccc2)[C@@H](OC)[C@@H]1OC)N(C)C(=O)[C@@H](NC(=O)[C@@H](NC)C(C)C)C(C)C`, in test [11], 12 nM corresponded to half-maximal inhibition (IC50).
As for `CC[C@]12C=CCN3CC[C@@]4(c5cc([C@@]6(C(=O)OC)C[C@@H]7C[C@@H](C(C)(F)F)CN(Cc8c6[nH]c6ccccc86)C7)c(OC)cc5N(C)[C@H]4[C@@](O)(C(=O)OC)[C@@H]1OC(C)=O)[C@@H]32` [VINFLUNINE], the figures for the Activity in test [15] and in test [16] were 50% and 70%, respectively.
In test [11], `CC[C@H](C)[C@@H]([C@@H](CC(=O)NC[C@H]1O[C@@H](C(=O)NCCc2ccccc2)[C@@H](OC)[C@@H]1OC)OC)N(C)C(=O)[C@@H](NC(=O)[C@@H](NC)C(C)C)C(C)C` yielded a 50% inhibitory concentration (IC50) of 15 nM.
Regarding `CO[C@@H](/C(C)=C/C=C/C(C)=C/c1coc(C)n1)[C@@H](C)[C@@H]1C[C@H](O)[C@@]2(C)O[C@@H]2/C=C/[C@@H](C)[C@H]2C[C@H](CC(=O)O2)C[C@@H]2O[C@H]2C(=O)O1` [RHIZOXIN], inhibition in [1] was half-maximal at 6.8 µM (IC50).
In test [14], `CC[C@H](C)[C@@H]([C@H](CC(=O)NC[C@H]1O[C@H](C(=O)N[C@@H](Cc2ccccc2)c2nccs2)[C@@H](OC)[C@@H]1OC)OC)N(C)C(=O)[C@@H](NC(=O)[C@@H](NC)C(C)C)C(C)C` showed an inhibition of 10%. For the same molecule, the IC50 in [11] is 9.9 nM.
On to `CC[C@H](C)[C@@H]([C@H](CC(=O)NC[C@H]1O[C@H](C(=O)N[C@@H](Cc2ccccc2)c2nccs2)[C@@H](OC)[C@@H]1OC)OC)N(C)C(=O)[C@@H](NC(=O)[C@H](C(C)C)N(C)C)C(C)C`, for which the IC50 in [11] is 16 nM.
Regarding `CC[C@H](C)[C@@H]([C@@H](CC(=O)N1CCC[C@H]1[C@H](OC)[C@@H](C)C(=O)N[C@@H](Cc1ccccc1)c1nccs1)OC)N(C)C(=O)[C@@H](NC(=O)[C@H](C(C)C)N(C)C)C(C)C` [DOLASTATIN-10], half-maximal inhibition in test [1] (IC50) was put at 1.2 µM.
